esBAF inh = inhibitors of esBAF chromatin remodeling in mouse ES cells; actives 2% (n = 350,000); reporter increase, % at 12.5 µM; AID 602393; Bmi1-luciferase knock-in reporter, 24 h; 100% = twice the neutral-well signal; in the data active = activation above about 40%;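 note: a rise in the Bmi1 reporter signal indicates esBAF inhibition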
SMARCA2 act = activators of SMARCA2 function. MG213 cells, MMTV-luciferase reporter, dexamethasone, overnight. activation, % at 9.1 µM. actives 1% (n = 370,000); in the data active = activation above about 7.8%
ARFGAP1 inhibitor = inhibitors of rat ARFGAP1. Q62848. Arfgap1-stimulated ARF1 GTP hydrolysis, GDP FP detection. inhibition, % at 16.5 µM. actives 0.26% (n = 360,000). AID 651572;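 active = inhibition above a per-plate limit, mean inhibition of low control wells plus 3 SD, cut at about 25% in these data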
Target sequence (Q62848 1-136 limits assumed): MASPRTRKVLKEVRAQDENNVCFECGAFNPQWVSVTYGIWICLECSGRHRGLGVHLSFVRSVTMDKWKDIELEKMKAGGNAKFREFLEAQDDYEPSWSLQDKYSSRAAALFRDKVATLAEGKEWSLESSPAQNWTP
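Material: truncated rat Arfgap1 GAP domain; Incubation: compound-enzyme preincubation 20 min, reaction 120 min, detection 60 min, 25 °C; Read-out: percent inhibition of Arfgap1-stimulated GTP hydrolysis; Technique: FP, GDP Alexa 633 tracer displaced from anti-GDP antibody, 620/688 nm; Controls: No-Arfgap1 wells (100%) versus DMSO full-reaction wells (0%); Replication: single well per compound.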
ASAP1 inh = ASAP1 ArfGAP inhibition. ASAP1-stimulated ARF1 GTP hydrolysis, GDP FP detection. inhibition, % at 16.5 µM. actives 0.19% (n = 360,000); in the data active = inhibition above about 25%
ARFGAP1 confirm = rat ARFGAP1 inhibition, confirmed; shares compounds with ARFGAP1 inhibitor; ARFGAP1-stimulated ARF1 GTP hydrolysis, GDP tracer FP; inhibition, % at 16.5 µM; actives 30% (n = 890);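 active = average inhibition over triplicates above the hit cutoff set in the earlier primary screen, cut at about 25% in these data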
Large screens that a line does not name were inactive (follow-up assays come after a bar, where shown). An excerpt weighted towards active compounds, which were near 2.6% of everything screened.

CC1CC(C)CN(C(=O)COC(=O)c2cc3ccccc3cc2O)C1 (stereo not drawn)	ARFGAP1 inhibitor 37 | ARFGAP1 confirm 32
CC1(C)CC(=O)C=C(NCCN2CCN(C(=O)Nc3ccc(Cl)cc3)CC2)C1	ARFGAP1 inhibitor 32.8 | ARFGAP1 confirm inactive
COc1ccc(-c2cc(-c3cc(F)ccc3O)[nH]n2)cc1OC	esBAF inh inconclusive
COc1ccc(/C=C/c2nc(N)nc(-c3ccccc3O)n2)cc1OC	ARFGAP1 inhibitor 30 (no result: esBAF inh) | ARFGAP1 confirm 38
COC(=O)N/N=C/c1ccc(OS(=O)(=O)c2ccc(C)cc2)c(OC)c1	ARFGAP1 inhibitor 37 (no result: esBAF inh) | ARFGAP1 confirm inactive
Cc1cc(/C=C(\C#N)C(=O)O)c(C)n1-c1ccc(Br)cc1	none
COc1ccc(-c2csc(C(O)c3cccnc3)n2)cn1 (stereo not drawn)	none
Cn1c(N)c(C(=O)Nc2ccccc2)c(=O)[nH]c1=O	none (no result: esBAF inh)
Cc1sc2ncnc(SCC(=O)Nc3cccc(S(N)(=O)=O)c3)c2c1C	ARFGAP1 inhibitor 27.4 | ARFGAP1 confirm inactive
COc1cccc(NC(=O)Nc2ccncc2)c1	none (no result: esBAF inh)
O=C(CNC(=O)c1ccccc1)OCC(=O)c1cccs1	none
CCOc1ccc(NC(=O)c2cnccn2)cc1	none
O=C(Cc1ccccc1)N1C[C@@H]2[C@H](c3ccccc31)[C@@H](CO)N2C(=O)C1CCCCC1	none (no result: SMARCA2 act, ARFGAP1 inhibitor, ASAP1 inh)
O=C(COC(=O)/C=C/c1ccc2ccccc2n1)NNC(=O)c1ccccc1	ARFGAP1 inhibitor 48.7 | ARFGAP1 confirm inactive
COc1ccc(C=NNC(=O)NN=Cc2ccc(OC)c(OC)c2)cc1OC	ARFGAP1 inhibitor 38 (no result: esBAF inh) | ARFGAP1 confirm 55
Cc1ccc(NC(=S)NCc2ccc3c(c2)OCO3)cc1C	none (no result: esBAF inh)
O=C(NCCc1nnc2ccccn12)c1cccs1	none
Cc1ccc(-n2nc3cc(C)c(N)cc3n2)cc1	none (no result: esBAF inh)
COc1cccc(/C=N/NC(=O)c2ccc(-c3ccccc3)cc2)c1O	ARFGAP1 inhibitor 36.7 | ARFGAP1 confirm 30.3
Cc1ccsc1C(=O)OCc1cc(=O)n2ccsc2n1	none
O=C(NCCCCc1ccccc1)c1cccc(NC(=O)C2CCC2)c1	none
Nn1cnnc1N/N=C\c1ccc(-c2ccccc2[N+](=O)[O-])o1	ARFGAP1 inhibitor 27 | ARFGAP1 confirm inactive
C[C@H]1CCCCO[C@@H](CN(C)C(=O)Cc2ccccc2)[C@@H](C)CN([C@@H](C)CO)C(=O)c2cc(NS(=O)(=O)c3cccs3)ccc2O1	none (no result: SMARCA2 act, ARFGAP1 inhibitor, ASAP1 inh)
O=C(C[C@H]1CC[C@@H]2[C@H](COC[C@H](O)CN2C(=O)Nc2cc(Cl)cc(Cl)c2)O1)N1CCCCC1	none (no result: SMARCA2 act, ARFGAP1 inhibitor, ASAP1 inh)
Cc1noc(C)c1NC(=O)N(C)C[C@H]1Oc2c(NS(=O)(=O)c3c(C)noc3C)cccc2C(=O)N([C@H](C)CO)C[C@H]1C	none (no result: SMARCA2 act, ARFGAP1 inhibitor, ASAP1 inh)
Cc1ccc(C(=O)Nc2ccc(N3CCCCC3)cc2)cc1	none
O=[N+]([O-])c1ccc(N/N=C2\CC3CC=CC23)cc1 (stereo not drawn)	ARFGAP1 inhibitor 28.1 (no result: esBAF inh) | ARFGAP1 confirm inactive
COc1ccc(S(=O)(=O)Nc2ccc3c(c2)C(=O)N([C@H](C)CO)C[C@@H](C)[C@@H](CN(C)C(=O)NC2CCCCC2)OCCCC[C@@H](C)O3)cc1	none (no result: SMARCA2 act, ARFGAP1 inhibitor, ASAP1 inh)
COC(=O)[C@H]1[C@H]2C[C@@H]3c4[nH]c5cc(OC)ccc5c4CCN3C[C@H]2C[C@@H](OC(=O)c2cc(OC)c(OC)c(OC)c2)[C@@H]1OC	ARFGAP1 inhibitor 27.9 | ARFGAP1 confirm inactive
Cc1cc(=O)n(-c2ccc(C(=O)O)cc2)[nH]1	ARFGAP1 inhibitor 27.9 | ARFGAP1 confirm inactive
OCC1(Cc2cccc(F)c2)CCN(Cc2ccc3cccc(F)c3n2)CC1	ARFGAP1 inhibitor 24.8 | ARFGAP1 confirm inactive
Oc1nc(Nc2cccc(Cl)c2)sc1/C=C1\C=Nc2ccccc21	ARFGAP1 inhibitor 24.9 (no result: esBAF inh) | ARFGAP1 confirm inactive
O=C(CNC(=O)c1ccc(Br)o1)Nc1cccc(-c2cnc3ccccc3n2)c1	ARFGAP1 inhibitor 25.1 | ARFGAP1 confirm inactive
O=C(c1cc2ccccc2o1)N1CCN(Cc2nc3ccccc3s2)CC1	esBAF inh 44.8, ARFGAP1 inhibitor 25.7 | ARFGAP1 confirm inactive
CCOc1cc2nc(-c3ccc(OC)c(OC)c3)nc(N3CCOCC3)c2cc1OC	ARFGAP1 inhibitor 26.2 (no result: esBAF inh) | ARFGAP1 confirm inactive

High-throughput results (PubChem BioAssay)
